Key:
HEp-2 = assay: Concentration that produces 50 % inhibition of cloning of H.Ep.-2 cells in suspension culture, over a 12-day period; assay type: functional, cell-based; conditions: Homo sapiens, HEp-2, 288 h; read-out: I50
Procedure, shortened: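 H.Ep.-2 cells tested by cloning over a 12-day period. I50 is the concentration giving 50% inhibition of colony formation relative to untreated control growth.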

[1] = Half-life period determined in water at room temperature.; assay type: ADME
Mus musculus [2] = assay: Activity against P388 leukemia was determined in vivo. The percent increase in life span at a compound dose of 100 mg/kg.; assay type: functional
Procedure, shortened: (§1)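 P388 leukemia in vivo; dosing given as a single injection on days 1-5. Read-out is the percent increase in life span relative to untreated controls.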

[3] = Ratio of the cytotoxic concentrations (I50''s) against H.Ep.-2 and L1210 cells.; assay type: functional
L1210 = assay: Concentration that produces 50 % inhibition of proliferation of L1210 cells in suspension culture in 48 h,; assay type: functional, cell-based; conditions: Mus musculus, L1210, 48 h; read-out: I50
Procedure, shortened: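 L1210 cells grown in suspension culture for 48 h with compound. I50 is the concentration giving 50% inhibition of proliferation relative to control growth.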

Mus musculus [4] = assay: Activity against P388 leukemia was determined in vivo. The percent increase in life span at a compound dose of 50 mg/kg.; assay type: functional; procedure, shortened: as §1
Mus musculus [5] = assay: Activity against P388 leukemia was determined in vivo. The percent increase in life span at a compound dose of 12.5 mg/kg.; assay type: functional; procedure, shortened: as §1
Mus musculus [6] = assay: Activity against P388 leukemia was determined in vivo. The percent increase in life span at a compound dose of 200 mg/kg.; assay type: functional; procedure, shortened: as §1
[7] = Ratio of the cytotoxic concentrations (I50's) against H.Ep.-2 and L1210 cells.; assay type: functional
Mus musculus [8] = assay: Activity against P388 leukemia was determined in vivo. The percent increase in life span at a compound dose of 25 mg/kg.; assay type: functional; procedure, shortened: as §1

Row | SMILES | IC50 (HEp-2) [µM] | half-life [1] [h] | ILS at 100 mg/kg (Mus musculus [2]) [%] | Ratio [3] | IC50 (L1210) [µM] | ILS at 50 mg/kg (Mus musculus [4]) [%] | ILS at 12.5 mg/kg (Mus musculus [5]) [%] | ILS at 200 mg/kg (Mus musculus [6]) [%] | Ratio [7] | ILS at 25 mg/kg (Mus musculus [8]) [%]
1 | Cc1cn(C2CC(O)C(C(=O)Nc3ccc(C(=O)CCl)cc3)O2)c(=O)[nH]c1=O (stereo not given) | 30 | > 52 | 14 | 14 | 28 |  |  |  |  | 
2 | Cc1cn(C2CC(O)C(CNC(=O)c3ccc(C(=O)CBr)cc3)O2)c(=O)[nH]c1=O (stereo not given) | > 40 | 1 |  | 15 | > 70 | 15 |  |  |  | 
3 | Cc1cn(C2CC(O)C(CCC(=O)CBr)O2)c(=O)[nH]c1=O (stereo not given) | 55 | 1.8 |  | 16 | 110 |  | 16 |  |  | 
4 | Cc1cn(C2CC(O)C(C(=O)Nc3ccc(C(=O)CBr)cc3)O2)c(=O)[nH]c1=O (stereo not given) | 12 | 4 |  | 38 | 6 |  |  | 38 |  | 
5 | Cc1cn(C2CC(O)C(CCC(=O)CCl)O2)c(=O)[nH]c1=O (stereo not given) | 25 | > 52 |  |  | 66 | 10 |  |  | 10 | 
6 | Cc1cn(C2CC(O)C(C(=O)Nc3ccc(C(=O)CI)cc3)O2)c(=O)[nH]c1=O (stereo not given) | 29 | 13 |  | 5 | 8 |  |  |  |  | 5
7 | Cc1cn(C2CC(O)C(CCC(=O)CI)O2)c(=O)[nH]c1=O (stereo not given) | 17 | 4 |  | 16 | 20 |  |  |  |  | 16

Source: ChEMBL document CHEMBL1122739, “Potential inhibitors of nucleotide biosynthesis. 2. Halomethyl ketone derivatives of pyrimidine nucleosides” (J Med Chem, 1984)
